# Source: PubChem BioAssay (several laboratories)
# This is a sample that favours compounds with a hit; in the whole collection about 4.6% have one here.
# Wee1 degr inh – inhibitors of human Wee1 degradation. P30291. HeLa Luc-Wee1K328M stability, luciferase luminescence; 100% = proteasome inhibitor MG132 effect. reporter increase, % at 5 µM. 1.2% of 220,000 active. AID 1321;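 active = activation above the mean of all tested compounds plus 3 SD, set per screening run, cut at about 8.8% in these data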;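 also: cells exposed to compound for 20 h before luminescence read; 0% = DMSO alone and 100% = MG132 at 30 µM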
# APP 5'UTR act – APP 5'UTR luciferase reporter activation | activation, % at 2 µM | 1% of 190,000 active | SH-SY5Y APP 5'UTR luciferase reporter, luminescence; zero percent = DMSO vehicle wells;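 active = activation above a set limit, based on mean plus 3 SD of controls, cut at about 140% in these data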
# p97 inhibitor – blocks human p97 ATPase activity | P55072 | recombinant p97 ATPase, Kinase-Glo ATP luminescence, 3 h | inhibition, % at 8 µM | 0.42% of 220,000 active; in the data active = inhibition above about 15%;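 also: 0% = DMSO vehicle and 100% = wells lacking enzyme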
# Target sequence (P55072 whole entry, looked up): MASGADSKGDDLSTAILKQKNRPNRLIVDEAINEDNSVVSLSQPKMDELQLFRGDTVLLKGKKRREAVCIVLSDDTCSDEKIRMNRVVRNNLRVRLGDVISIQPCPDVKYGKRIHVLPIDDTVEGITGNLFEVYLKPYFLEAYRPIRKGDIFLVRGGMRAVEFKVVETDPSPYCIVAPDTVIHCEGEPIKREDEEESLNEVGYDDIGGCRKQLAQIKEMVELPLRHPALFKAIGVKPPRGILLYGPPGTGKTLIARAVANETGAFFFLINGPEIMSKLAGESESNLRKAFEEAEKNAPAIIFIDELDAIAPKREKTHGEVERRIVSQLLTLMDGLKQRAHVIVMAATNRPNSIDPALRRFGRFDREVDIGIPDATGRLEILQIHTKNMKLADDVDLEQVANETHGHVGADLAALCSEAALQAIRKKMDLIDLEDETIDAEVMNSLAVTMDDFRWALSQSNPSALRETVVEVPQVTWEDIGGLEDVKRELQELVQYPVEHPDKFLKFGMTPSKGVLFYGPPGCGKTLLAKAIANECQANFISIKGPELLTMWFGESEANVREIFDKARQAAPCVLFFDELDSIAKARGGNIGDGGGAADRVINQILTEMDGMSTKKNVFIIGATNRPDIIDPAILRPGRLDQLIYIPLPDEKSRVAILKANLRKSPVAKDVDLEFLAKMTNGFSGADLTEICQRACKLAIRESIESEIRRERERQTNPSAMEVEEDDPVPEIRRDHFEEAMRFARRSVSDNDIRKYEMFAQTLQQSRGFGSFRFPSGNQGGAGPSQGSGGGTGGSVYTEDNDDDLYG
# MDM2 E3 inh – inhibitors of human Mdm2 E3 ubiquitin ligase; cell-based MDM2 ubiquitination luciferase reporter, 2 h; 0 = plate control, 100 = twice control, blank-subtracted; signal enhancement, % at 5 µM; 0.11% of 210,000 active; AID 1230;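 active = signal enhancement of 30% or more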;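 also: luminescence tracks abundance of the self-degrading MDM2-luciferase fusion protein; higher signal means inhibition of MDM2 E3 ligase activity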
#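 Test system: mammalian cells stably expressing self-ubiquitinating, self-degrading MDM2 E3–luciferase fusion; Amount: 2000 cells in each well; Medium: DMEM; Schedule: 4 h settle plus 2 h compound, 37 °C; Technique: SteadyLite luciferase luminescence after 15 min room-temperature reagent incubation; Benchmarks: plate control and blank wells.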
# NF-kB neuron act – compounds increasing NF-kB expression in human neuronal cells. NF-kB reporter expression; active compounds read high. fold change at 12.5 µM. 1.6% of 190,000 active; in the data active = fold change above about 3.3
# STAT1 act – increases IFN-gamma driven STAT1 reporter signal | NIH 3T3 STAT1-luciferase reporter, luminescence; 100% = IFN-gamma alone, no compound | activation (% of control), % at 5.5 µM | 2.6% of 200,000 active | AID 932;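 active = activation above the screen-wide mean activation plus 3 SD, cut at about 130% in these data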;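 also: raw ratio to IFN-gamma control signal so 100% means no change and 0% no light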
# STAT1 act conf – confirmation of STAT1 signaling activators | shares compounds with STAT1 act | NIH 3T3 STAT1-luciferase reporter, IFN-gamma potentiation, luminescence; 100% = IFN-gamma EC80 alone, no compound | activation (% of control), % at 5.7 µM | 97% of 1,200 active;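 active = activation above a set limit carried over from the earlier primary STAT1 screen, cut at about 140% in these data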;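 also: simple ratio to median IFN-gamma plus DMSO wells so 0% means no light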
# NFkB act – NF-kappaB activation in STAT1 activator counter-screen; shares compounds with STAT1 act; HEK293T NF-kB luciferase reporter, TNF-alpha stimulated, luminescence; 100% = TNF-alpha with vehicle only; activation (% of control), % at 5.7 µM; 43% of 1,200 active; AID 1306;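 active = activation above the mean of solvent-only control wells plus 3 SD, set per campaign, cut at about 130% in these data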;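 also: TNF-alpha given at a submaximal dose yielding about 80% of full reporter signal; values are well signal over median control so 100% means no change and 0% no light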
# STAT3 act 2 – activates human STAT3, counter-screen to STAT1 activators. U3A cells STAT3-luciferase reporter, IL-6, luminescence; cells lack STAT1; 100 = IL-6 alone, no compound effect. AID 1316. shares compounds with STAT1 act. 46% of 1,200 active. activation (% of control), % at 5.7 µM;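 active = activation above the solvent-only control well mean plus 3 SD, set per plate batch, cut at about 110% in these data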;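 also: 0% = no luminescence and 100% = median IL-6 plus DMSO wells; higher means more STAT3 reporter activation so hits are non-selective activators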
# Active calls of the source: *; x = not tested or not shown.
SMILES,Wee1 degr inh,APP 5'UTR act,p97 inhibitor,MDM2 E3 inh,NF-kB neuron act,STAT1 act,STAT1 act conf,NFkB act,STAT3 act 2
CCOC(=O)c1sc(NC(=O)c2ccc(C)s2)cc1C,-1,172*,-3,-13,3,175*,193*,138*,95
O=C(N/N=C/c1cn(-c2ccccc2)nc1-c1cc2ccccc2o1)c1c[nH]c2ccccc12,1,187*,3,x,x,187*,199*,135*,105
O=c1cc(-c2ccc(O)cc2)oc2ccccc12,1,39,4,11,2.6,154*,154*,118,125*
Brc1ccc(-c2nnc(-c3ccco3)o2)cc1,2,70,-4,-10,3,155*,181*,130,100
CN(C)C(=O)CCSc1nnc(-c2ccncc2)o1,7,10,7,-6,0.78,106,x,x,x
CCOc1ncccc1C(=O)N1CCCSC1=Nc1ccc(C(C)=O)cc1,5,4,3,-7,1.1,101,x,x,x
O=C(c1ccc2nccnc2c1)N1CCN(Cc2ccc3c(c2)OCO3)CC1,0,3,5,-1,0.92,103,x,x,x
c1ccc(-c2cc3nccc(-c4ccccn4)n3n2)cc1,3,100,0,-4,3.2,160*,188*,135*,117*
COc1ccc(-c2cc(OC)c3ccccc3n2)cc1,3,11,-6,1,1.1,95,x,x,x
O=C(Nc1cccc(-c2cnc3ccccc3n2)c1)c1ccco1,-2,x,3,-13,0.64,126,x,x,x
ClC1(Cl)CC1CSc1nc2ccccc2[nH]1 (centres undefined),1,43,5,22,2.2,114,x,x,x
C(=C/c1ccnc2nc(SC/C=C/c3ccccc3)nn12)/c1ccccc1,-2,-6,2,-2,1.2,102,x,x,x
N#C/C(=N\Nc1ccc(F)cc1)C(=N)N1CCCCC1,6,138*,0,-20,8.2*,155*,216*,127,115*
C/C(CC(=O)Nc1ccccn1)=N\NC(=O)C(=O)Nc1cccc(C)c1,-1,5,-3,-5,1,97,x,x,x
COc1ccc2c(=O)c(-c3ccc4c(c3)OCO4)coc2c1,0,192*,6,x,4.3*,164*,217*,97,80
CCN(CC)CCCN=C(C)C1=C(O)c2ccccc2C1=O,-2,x,7,-7,x,x,x,x,x
COc1ccccc1NC(=O)NCc1nc(-c2ccc(C(F)(F)F)cc2)no1,1,x,-4,-7,x,x,x,x,x
CCOC(=O)c1[nH]c2cc(OC)c(OC)cc2c1N,0,-4,5,-12,0.54,106,x,x,x
CCOC(=O)C1=C(O)/C(=C\c2ccc(CNC(=O)C(=O)Nc3ccc(C)c(C)c3)o2)N=C1C,0,-4,5,-5,1.2,97,x,x,x
COc1ccc2c(c1)CCC/C2=N\NC(=O)c1ccoc1C,2,108,-5,3,1.7,151*,129*,117,100
CCOC(=O)c1ccc(Cn2c(-c3ccccc3)nnc2-c2ccccc2)o1,-1,-2,-10,-17,1.1,103,x,x,x
CNC(=O)c1c(NC(=O)c2nc3ccccc3s2)sc2c1CCC2,-1,79,5,-8,0.52,169*,189*,136*,133*
Cc1ccccc1Nc1nc(N)nc(COC(=O)/C=C/c2ccco2)n1,-3,-4,6,0,1.1,105,x,x,x
CCN(CC)S(=O)(=O)c1cccc(C(=O)NCCCn2ccnc2)c1,-1,x,2,-43,x,x,x,x,x
O=C(O)c1cc(N/N=C/C=C/c2ccccc2)ccc1Cl,3,179*,4,1,6.1*,158*,210*,152*,127*
SMILES,Wee1 degr inh,APP 5'UTR act,p97 inhibitor,MDM2 E3 inh,NF-kB neuron act,STAT1 act,STAT1 act conf,NFkB act,STAT3 act 2
CCCCOc1ccc(-c2csc(N)n2)cc1[N+](=O)[O-],3,142*,4,-11,5.4*,156*,192*,141*,110
COc1cccc(NC(=O)Nc2ccc(C(C)(C)C)cc2)c1,6,120,4,-4,4.3*,151*,178*,129,110
CNC(=O)Nc1ccccc1C(=O)Nc1ccccc1,-3,x,7,-5,x,x,x,x,x
O=C(Nc1ccc2c3c(cccc13)CC2)c1ccco1,2,11,-4,-17,1.6,111,x,x,x
COc1cc([N+](=O)[O-])cc2cc(C(=O)N3CCCC3)c(=O)oc12,0,15,4,-25,1.5,97,x,x,x
COc1ccc(/C=C/c2nc3ccccc3n2Cc2ccccc2OC)cc1,-3,179*,2,-17,5.6*,154*,166*,122,113*
Cn1cc(NC(=O)OCc2ccc(Cl)cc2)c(C(F)(F)F)n1,-1,7,-4,-12,3.5*,178*,165*,125,110
O=C(O)c1ccc(N/N=C/c2ccc(F)c(F)c2)cc1,4,159*,2,-30,5.3*,162*,211*,101,129*
CCOC(=O)c1c(C)[nH]c(N=Nc2cccc(OC)c2)c1C,5,253*,1,6,1.2,198*,235*,144*,103
COc1ccc2[nH]c3c(c2c1)CCn1c-3nc2ccccc2c1=O,13*,184*,0,3,5.5*,153*,298*,116,93
COc1ccc(C(=O)NCCN2C(=O)S/C(=C\c3cccnc3)C2=O)cc1[N+](=O)[O-],-2,x,8,-8,x,x,x,x,x
COc1ccc(C(=O)Nc2nc3ccccc3s2)cc1OC,0,139*,5,-10,3.6*,174*,227*,155*,114*
O=c1c(C=NCC2CCCO2)c(-c2ccccc2)[nH]n1-c1ccc([N+](=O)[O-])cc1 (centres undefined),0,x,6,-17,x,x,x,x,x
Fc1ccccc1N1CCN(c2nc(-c3cccs3)nc3ccccc23)CC1,3,-12,0,-2,0.99,97,x,x,x
Cc1ccsc1/C=N/NC(=O)c1sccc1C,2,136*,-4,-30,3.2,153*,173*,130,112*
CC(=O)Nc1nc2ccc(Br)cc2s1,1,32,1,4,2.6,174*,205*,141*,112*
O=C1CNC(=S)N1c1nc(-c2ccccc2)cs1,1,56,2,-11,1.7,154*,188*,131,115*
CCOC(=O)C(C)N1C(=O)S/C(=C/c2cc(C)n(-c3ccncc3)c2C)C1=O (centres undefined),3,8,-4,-4,0.97,93,x,x,x
